Experimental data reported in ChEMBL document CHEMBL1649395, “Synthesis and antibacterial activity of novel ketolides with 11,12-sulfur contained aryl alkyl side chains” (2011).
≈ marks a conversion by molar mass, not a printed value.

Columns and labels:
Format in all cases: functional
[1] = test system: Staphylococcus epidermidis; experiment: Antibacterial activity against methicillin-susceptible Staphylococcus epidermidis 07C134 by broth microdilution method
Outline: (§1)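 Clinical isolates were supplied by China's Ministry of Health National Antimicrobial Resistance Investigation Net (MOHNARIN). Activity was reported as minimum inhibitory concentration (MIC), determined by broth microdilution following NCCLS recommendations.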

Staphylococcus aureus [2] = experiment: Antibacterial activity against methicillin-susceptible Staphylococcus aureus ANS46 by broth microdilution method
Outline: (§2)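 Strains were ATCC reference strains or clinical isolates from China's national antimicrobial resistance surveillance network (MOHNARIN). In vitro activity was measured by broth microdilution following NCCLS recommendations. Results are reported as minimum inhibitory concentration (MIC) in mg/L.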

Streptococcus pyogenes [3] = experiment: Antibacterial activity against erythromycin-susceptible Streptococcus pyogenes 07U086 by broth microdilution method; outline: as §2
[4] = test system: Staphylococcus epidermidis; experiment: Antibacterial activity against methicillin-resistant Staphylococcus epidermidis 07A066 by broth microdilution method; outline: as §1
Streptococcus pyogenes [5] = experiment: Antibacterial activity against erythromycin-susceptible Streptococcus pyogenes 07U084 by broth microdilution method; outline: as §2
Haemophilus influenzae [6] = experiment: Antibacterial activity against erythromycin-susceptible Haemophilus influenzae 07O339 by broth microdilution method; outline: as §2
Streptococcus pneumoniae [7] = experiment: Antibacterial activity against erythromycin-susceptible Streptococcus pneumoniae ATCC 49619 by broth microdilution method; outline: as §2
Haemophilus influenzae [8] = experiment: Antibacterial activity against erythromycin-susceptible Haemophilus influenzae 07O394 by broth microdilution method; outline: as §2
Haemophilus influenzae [9] = experiment: Antibacterial activity against erythromycin-susceptible Haemophilus influenzae ATCC 49247 by broth microdilution method; outline: as §2
Haemophilus influenzae [10] = experiment: Antibacterial activity against erythromycin-susceptible Haemophilus influenzae 07O114 by broth microdilution method; outline: as §2
[11] = test system: Staphylococcus epidermidis; experiment: Antibacterial activity against methicillin-resistant Staphylococcus epidermidis 07R066 by broth microdilution method; outline: as §1
Streptococcus pneumoniae [12] = experiment: Antibacterial activity against erythromycin-resistant Streptococcus pneumoniae 07D201 by broth microdilution method; outline: as §1
Streptococcus pneumoniae [13] = experiment: Antibacterial activity against erythromycin-resistant Streptococcus pneumoniae 07P390 by broth microdilution method; outline: as §1
Streptococcus pneumoniae [14] = experiment: Antibacterial activity against erythromycin-susceptible Streptococcus pneumoniae 07H252 by broth microdilution method; outline: as §2
Streptococcus pyogenes [15] = experiment: Antibacterial activity against erythromycin-resistant Streptococcus pyogenes 01-533 by broth microdilution method; outline: as §1
Streptococcus pyogenes [16] = experiment: Antibacterial activity against erythromycin-resistant Streptococcus pyogenes 03-233 by broth microdilution method; outline: as §1
[17] = test system: Staphylococcus epidermidis; experiment: Antibacterial activity against methicillin-susceptible Staphylococcus epidermidis 07T202 by broth microdilution method; outline: as §2
Staphylococcus aureus [18] = experiment: Antibacterial activity against methicillin-susceptible Staphylococcus aureus ATCC 29213 by broth microdilution method; outline: as §2

SMILES: CC[C@H]1OC(=O)[C@H](C)C(=O)[C@H](C)[C@@H](O[C@@H]2O[C@H](C)C[C@H](N(C)C)[C@H]2O)[C@@](C)(OC)C[C@@H](C)C(=O)[C@H](C)[C@H]2N(CCCSc3nccs3)C(=O)O[C@]12C
- MIC [1]: 0.125 µg/mL (≈ 0.162 µM)
- MIC (Staphylococcus aureus [2]): > 32 µg/mL
- MIC (Streptococcus pyogenes [3]): ≤ 0.016 µg/mL
- MIC [4]: 0.125 µg/mL (≈ 0.162 µM)
- MIC (Streptococcus pyogenes [5]): ≤ 0.016 µg/mL
- MIC (Haemophilus influenzae [6]): 4 µg/mL (≈ 5.19 µM)
- MIC (Streptococcus pneumoniae [7]): 0.031 µg/mL (≈ 0.0403 µM)
- MIC (Haemophilus influenzae [8]): 4 µg/mL (≈ 5.19 µM)
- MIC (Haemophilus influenzae [9]): 4 µg/mL (≈ 5.19 µM)
- MIC (Haemophilus influenzae [10]): 4 µg/mL (≈ 5.19 µM)
- MIC [11]: 0.062 µg/mL (≈ 0.0805 µM)
- MIC (Streptococcus pneumoniae [12]): > 32 µg/mL
- MIC (Streptococcus pneumoniae [13]): 0.25 µg/mL (≈ 0.325 µM)
- MIC (Streptococcus pneumoniae [14]): 0.5 µg/mL (≈ 0.649 µM)
- MIC (Streptococcus pyogenes [15]): 0.5 µg/mL (≈ 0.649 µM)
- MIC (Streptococcus pyogenes [16]): > 32 µg/mL
- MIC [17]: > 32 µg/mL
- MIC (Staphylococcus aureus [18]): 0.125 µg/mL (≈ 0.162 µM)

SMILES: CC[C@H]1OC(=O)[C@H](C)C(=O)[C@H](C)[C@@H](O[C@@H]2O[C@H](C)C[C@H](N(C)C)[C@H]2O)[C@@](C)(OC)C[C@@H](C)C(=O)[C@H](C)[C@H]2N(CCCSc3ccoc3C)C(=O)O[C@]12C
- MIC [1]: 0.25 µg/mL (≈ 0.326 µM)
- MIC (Staphylococcus aureus [2]): > 16 µg/mL
- MIC (Streptococcus pyogenes [3]): 0.125 µg/mL (≈ 0.163 µM)
- MIC [4]: 0.25 µg/mL (≈ 0.326 µM)
- MIC (Streptococcus pyogenes [5]): 0.125 µg/mL (≈ 0.163 µM)
- MIC (Haemophilus influenzae [6]): 16 µg/mL (≈ 20.9 µM)
- MIC (Streptococcus pneumoniae [7]): 0.031 µg/mL (≈ 0.0404 µM)
- MIC (Haemophilus influenzae [8]): 16 µg/mL (≈ 20.9 µM)
- MIC (Haemophilus influenzae [9]): 16 µg/mL (≈ 20.9 µM)
- MIC (Haemophilus influenzae [10]): 8 µg/mL (≈ 10.4 µM)
- MIC [11]: 0.25 µg/mL (≈ 0.326 µM)
- MIC (Streptococcus pneumoniae [12]): > 16 µg/mL
- MIC (Streptococcus pneumoniae [13]): 0.25 µg/mL (≈ 0.326 µM)
- MIC (Streptococcus pneumoniae [14]): 1 µg/mL (≈ 1.3 µM)
- MIC (Streptococcus pyogenes [15]): 0.5 µg/mL (≈ 0.652 µM)
- MIC (Streptococcus pyogenes [16]): > 16 µg/mL
- MIC [17]: > 16 µg/mL
- MIC (Staphylococcus aureus [18]): 0.25 µg/mL (≈ 0.326 µM)

SMILES: CC[C@H]1OC(=O)[C@H](C)C(=O)[C@H](C)[C@@H](O[C@@H]2O[C@H](C)C[C@H](N(C)C)[C@H]2O)[C@@](C)(OC)C[C@@H](C)C(=O)[C@H](C)[C@H]2N(CCCSc3nnnn3C)C(=O)O[C@]12C
- MIC [1]: 0.25 µg/mL (≈ 0.325 µM)
- MIC (Staphylococcus aureus [2]): > 32 µg/mL
- MIC (Streptococcus pyogenes [3]): 0.062 µg/mL (≈ 0.0806 µM)
- MIC [4]: 1 µg/mL (≈ 1.3 µM)
- MIC (Streptococcus pyogenes [5]): 0.062 µg/mL (≈ 0.0806 µM)
- MIC (Haemophilus influenzae [6]): 8 µg/mL (≈ 10.4 µM)
- MIC (Streptococcus pneumoniae [7]): 0.031 µg/mL (≈ 0.0403 µM)
- MIC (Haemophilus influenzae [8]): 8 µg/mL (≈ 10.4 µM)
- MIC (Haemophilus influenzae [9]): 8 µg/mL (≈ 10.4 µM)
- MIC (Haemophilus influenzae [10]): 8 µg/mL (≈ 10.4 µM)
- MIC [11]: > 32 µg/mL
- MIC (Streptococcus pneumoniae [12]): > 32 µg/mL
- MIC (Streptococcus pneumoniae [13]): 0.5 µg/mL (≈ 0.65 µM)
- MIC (Streptococcus pneumoniae [14]): 8 µg/mL (≈ 10.4 µM)
- MIC (Streptococcus pyogenes [15]): 1 µg/mL (≈ 1.3 µM)
- MIC (Streptococcus pyogenes [16]): > 32 µg/mL
- MIC [17]: > 32 µg/mL
- MIC (Staphylococcus aureus [18]): 0.25 µg/mL (≈ 0.325 µM)

SMILES: CC[C@H]1OC(=O)[C@H](C)C(=O)[C@H](C)[C@@H](O[C@@H]2O[C@H](C)C[C@H](N(C)C)[C@H]2O)[C@@](C)(OC)C[C@@H](C)C(=O)[C@H](C)[C@H]2N(CCCSc3nnnn3-c3ccccc3)C(=O)O[C@]12C
- MIC [1]: 0.5 µg/mL (≈ 0.602 µM)
- MIC (Staphylococcus aureus [2]): > 32 µg/mL
- MIC (Streptococcus pyogenes [3]): 0.125 µg/mL (≈ 0.15 µM)
- MIC [4]: 0.5 µg/mL (≈ 0.602 µM)
- MIC (Streptococcus pyogenes [5]): 0.125 µg/mL (≈ 0.15 µM)
- MIC (Haemophilus influenzae [6]): 32 µg/mL (≈ 38.5 µM)
- MIC (Streptococcus pneumoniae [7]): 0.125 µg/mL (≈ 0.15 µM)
- MIC (Haemophilus influenzae [8]): 32 µg/mL (≈ 38.5 µM)
- MIC (Haemophilus influenzae [9]): 16 µg/mL (≈ 19.3 µM)
- MIC (Haemophilus influenzae [10]): 16 µg/mL (≈ 19.3 µM)
- MIC [11]: 0.25 µg/mL (≈ 0.301 µM)
- MIC (Streptococcus pneumoniae [12]): > 32 µg/mL
- MIC (Streptococcus pneumoniae [13]): 0.5 µg/mL (≈ 0.602 µM)
- MIC (Streptococcus pneumoniae [14]): 1 µg/mL (≈ 1.2 µM)
- MIC (Streptococcus pyogenes [15]): 2 µg/mL (≈ 2.41 µM)
- MIC (Streptococcus pyogenes [16]): > 32 µg/mL
- MIC [17]: > 32 µg/mL
- MIC (Staphylococcus aureus [18]): 0.25 µg/mL (≈ 0.301 µM)

SMILES: CC[C@H]1OC(=O)[C@H](C)C(=O)[C@H](C)[C@@H](O[C@@H]2O[C@H](C)C[C@H](N(C)C)[C@H]2O)[C@@](C)(OC)C[C@@H](C)C(=O)/C(C)=C/[C@]1(C)OC(=O)NCCCSc1nc2ccccc2o1
- MIC [1]: 4 µg/mL (≈ 4.98 µM)
- MIC (Staphylococcus aureus [2]): > 16 µg/mL
- MIC (Streptococcus pyogenes [3]): 2 µg/mL (≈ 2.49 µM)
- MIC [4]: 4 µg/mL (≈ 4.98 µM)
- MIC (Streptococcus pyogenes [5]): 2 µg/mL (≈ 2.49 µM)
- MIC (Haemophilus influenzae [6]): > 16 µg/mL
- MIC (Streptococcus pneumoniae [7]): 2 µg/mL (≈ 2.49 µM)
- MIC (Haemophilus influenzae [8]): > 16 µg/mL
- MIC (Haemophilus influenzae [9]): > 16 µg/mL
- MIC (Haemophilus influenzae [10]): > 16 µg/mL
- MIC [11]: 4 µg/mL (≈ 4.98 µM)
- MIC (Streptococcus pneumoniae [12]): > 16 µg/mL
- MIC (Streptococcus pneumoniae [13]): > 16 µg/mL
- MIC (Streptococcus pneumoniae [14]): 16 µg/mL (≈ 19.9 µM)
- MIC (Streptococcus pyogenes [15]): > 16 µg/mL
- MIC (Streptococcus pyogenes [16]): > 16 µg/mL
- MIC [17]: > 16 µg/mL
- MIC (Staphylococcus aureus [18]): 4 µg/mL (≈ 4.98 µM)

SMILES: CC[C@H]1OC(=O)[C@H](C)C(=O)[C@H](C)[C@@H](O[C@@H]2O[C@H](C)C[C@H](N(C)C)[C@H]2O)[C@](C)(OC)C[C@@H](C)C(=O)[C@H](C)[C@H]2N(CCCCn3cnc(-c4cccnc4)c3)C(=O)O[C@]12C [TELITHROMYCIN]
- MIC [1]: 0.125 µg/mL (≈ 0.154 µM)
- MIC (Staphylococcus aureus [2]): > 16 µg/mL
- MIC (Streptococcus pyogenes [3]): 0.062 µg/mL (≈ 0.0764 µM)
- MIC [4]: 0.125 µg/mL (≈ 0.154 µM)
- MIC (Streptococcus pyogenes [5]): 0.062 µg/mL (≈ 0.0764 µM)
- MIC (Haemophilus influenzae [6]): 4 µg/mL (≈ 4.93 µM)
- MIC (Streptococcus pneumoniae [7]): 0.031 µg/mL (≈ 0.0382 µM)
- MIC (Haemophilus influenzae [8]): 4 µg/mL (≈ 4.93 µM)
- MIC (Haemophilus influenzae [9]): 4 µg/mL (≈ 4.93 µM)
- MIC (Haemophilus influenzae [10]): 4 µg/mL (≈ 4.93 µM)
- MIC [11]: 0.125 µg/mL (≈ 0.154 µM)
- MIC (Streptococcus pneumoniae [12]): 1 µg/mL (≈ 1.23 µM)
- MIC (Streptococcus pneumoniae [13]): 0.031 µg/mL (≈ 0.0382 µM)
- MIC (Streptococcus pneumoniae [14]): 0.062 µg/mL (≈ 0.0764 µM)
- MIC (Streptococcus pyogenes [15]): 0.25 µg/mL (≈ 0.308 µM)
- MIC (Streptococcus pyogenes [16]): 2 µg/mL (≈ 2.46 µM)
- MIC [17]: > 16 µg/mL
- MIC (Staphylococcus aureus [18]): 0.125 µg/mL (≈ 0.154 µM)
